ChEMBL document CHEMBL1138349 (J Med Chem, 2007)

How the values were obtained:
[1] = target: T1, Muscarinic acetylcholine receptor M1 (Homo sapiens, UniProt P11229); experiment: Displacement of [N-methyl-3H]scopolamine from human recombinant muscarinic M1 receptor expressed in CHO cells; type: cell-based
T1 sequence (P11229 whole entry): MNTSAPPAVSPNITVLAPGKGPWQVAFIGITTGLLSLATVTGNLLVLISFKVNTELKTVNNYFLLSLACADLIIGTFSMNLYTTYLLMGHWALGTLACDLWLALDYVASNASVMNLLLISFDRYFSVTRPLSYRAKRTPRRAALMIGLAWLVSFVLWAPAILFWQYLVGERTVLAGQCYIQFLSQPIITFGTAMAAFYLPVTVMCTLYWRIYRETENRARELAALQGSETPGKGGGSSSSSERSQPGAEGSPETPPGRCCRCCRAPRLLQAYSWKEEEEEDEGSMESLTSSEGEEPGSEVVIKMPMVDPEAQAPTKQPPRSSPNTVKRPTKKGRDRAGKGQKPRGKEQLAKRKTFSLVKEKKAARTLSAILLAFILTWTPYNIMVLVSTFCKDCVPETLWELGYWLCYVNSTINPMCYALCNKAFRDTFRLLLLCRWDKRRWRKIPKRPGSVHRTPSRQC

[2] = target: hERG (KCNH2) (Homo sapiens, UniProt Q12809); experiment: Inhibition of human hERG current at 1 uM
Sequence of hERG (KCNH2) (Q12809 whole entry): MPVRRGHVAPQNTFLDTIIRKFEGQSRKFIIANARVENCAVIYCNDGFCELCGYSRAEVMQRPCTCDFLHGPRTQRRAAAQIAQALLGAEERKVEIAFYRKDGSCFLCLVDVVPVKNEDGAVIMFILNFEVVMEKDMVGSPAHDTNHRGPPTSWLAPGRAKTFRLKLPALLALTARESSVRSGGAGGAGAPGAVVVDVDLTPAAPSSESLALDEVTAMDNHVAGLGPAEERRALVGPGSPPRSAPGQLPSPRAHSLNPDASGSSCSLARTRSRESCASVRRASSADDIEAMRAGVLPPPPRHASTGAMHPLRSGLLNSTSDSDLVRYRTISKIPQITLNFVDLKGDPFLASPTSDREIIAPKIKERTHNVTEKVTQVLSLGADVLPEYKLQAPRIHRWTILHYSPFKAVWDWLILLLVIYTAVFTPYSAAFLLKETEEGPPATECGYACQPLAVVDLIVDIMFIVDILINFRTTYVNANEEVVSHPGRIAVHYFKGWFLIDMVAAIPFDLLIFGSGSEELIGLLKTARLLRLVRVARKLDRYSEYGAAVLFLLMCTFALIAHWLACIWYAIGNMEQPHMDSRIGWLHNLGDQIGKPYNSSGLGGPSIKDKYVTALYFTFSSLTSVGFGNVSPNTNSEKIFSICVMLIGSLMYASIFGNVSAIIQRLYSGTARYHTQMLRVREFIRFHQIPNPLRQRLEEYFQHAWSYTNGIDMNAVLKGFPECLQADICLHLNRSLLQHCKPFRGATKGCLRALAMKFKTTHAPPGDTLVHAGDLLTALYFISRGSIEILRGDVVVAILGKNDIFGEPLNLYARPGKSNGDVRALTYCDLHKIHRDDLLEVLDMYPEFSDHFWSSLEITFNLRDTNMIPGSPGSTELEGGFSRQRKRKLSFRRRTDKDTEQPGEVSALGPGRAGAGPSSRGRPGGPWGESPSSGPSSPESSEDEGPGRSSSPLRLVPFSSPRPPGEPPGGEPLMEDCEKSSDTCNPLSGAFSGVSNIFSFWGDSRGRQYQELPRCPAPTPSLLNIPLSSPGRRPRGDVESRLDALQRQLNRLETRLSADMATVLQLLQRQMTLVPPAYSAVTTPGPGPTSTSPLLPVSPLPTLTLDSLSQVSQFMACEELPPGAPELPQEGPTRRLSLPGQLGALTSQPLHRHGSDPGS

[3] = Oral bioavailability in cynomolgus monkey at 5 mg/kg; type: ADME, organism-based, Macaca fascicularis; settings: in vivo
[4] = Aqueous solubility at pH 7.4; type: physicochemical; settings: buffer
Outline: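 Solubility was measured in aqueous medium at physiological pH 7.4, using a crystalline modification of the free base.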

[5] = Total mean residence time in cynomolgus monkey at 5 mg/kg, po; type: ADME, organism-based, Macaca fascicularis; design: dose 5 mg/kg, route oral; settings: in vivo
[6] = Dissociation constant, pKa corresponding to the protonation of the primary amino group; type: physicochemical
[7] = system: Mus musculus; experiment: Reduction in plasma glucose excursion in db/db C57BL/KSJ mouse at 1 mg/kg, po by oral glucose tolerance test; settings: read-out: Inhibition
[8] = Volume of distribution at steady state in cynomolgus monkey at 5 mg/kg, po and 1.5 mg/kg, iv; type: ADME, organism-based, Macaca fascicularis; settings: in vivo, read-out: Vdss
[9] = Half life in rat at 5 mg/kg, po; type: ADME, organism-based; design: dose 5 mg/kg, route oral; settings: in vivo
[10] = system: Rattus norvegicus; experiment: Inhibition of plasma DPP4 activity in Han Wistar rat at 1 mg/kg, po after 7 hrs; settings: read-out: Inhibition
[11] = Distribution coefficient, log D at pH 7.4; type: physicochemical; settings: octanol/water
[12] = system: Canis familiaris; experiment: Inhibition of plasma DPP4 activity in Beagle dog at 1 mg/kg, po after 7 hrs; settings: Canis lupus familiaris, read-out: Inhibition
[13] = Oral bioavailability in rat at 5 mg/kg; type: ADME, organism-based; settings: in vivo
[14] = system: Mus musculus; experiment: Reduction in plasma glucose excursion in db/db C57BL/KSJ mouse at 0.1 mg/kg, po by oral glucose tolerance test; settings: read-out: Inhibition
[15] = system: Rhesus monkey; experiment: Inhibition of plasma DPP4 activity in rhesus monkey at 1 mg/kg, po after 7 hrs; settings: Macaca mulatta, read-out: Inhibition
[16] = Volume of distribution at steady state in rat at 5 mg/kg, po and 5 mg/kg, iv; type: ADME, organism-based; settings: in vivo, read-out: Vdss
[17] = Clearance in rat at 5 mg/kg, po and 5 mg/kg, iv; type: ADME, organism-based; settings: in vivo
[18] = Dissociation constant, pKa corresponding to the protonation of the quinazoline; type: physicochemical
[19] = system: Mus musculus; experiment: Inhibition of plasma DPP4 activity in db/db C57BL/KSJ mouse at 1 mg/kg, po after 30 mins of glucose administration; settings: 0.5 h, read-out: Inhibition
[20] = Clearance in cynomolgus monkey at 5 mg/kg, po and 1.5 mg/kg, iv; type: ADME, organism-based, Macaca fascicularis; settings: in vivo
[21] = Total mean residence time in rat at 5 mg/kg, po; type: ADME, organism-based; design: dose 5 mg/kg, route oral; settings: in vivo
[22] = Half life in cynomolgus monkey at 5 mg/kg, po; type: ADME, organism-based, Macaca fascicularis; design: dose 5 mg/kg, route oral; settings: in vivo

`CC(C)=CCn1c(N2CCC[C@H](N)C2)nc2c1c(=O)n(CC(=O)c1ccccc1)c(=O)n2C` showed an IC50 [1] of 50 nM.
`CC#CCn1c(N2CCC[C@@H](N)C2)nc2c1c(=O)n(CC(=O)c1ccccc1)c(=O)n2C` gave an IC50 [1] of 6160 nM.
`CC#CCn1c(N2CCC[C@H](N)C2)nc2c1c(=O)n(CC(=O)c1ccccc1)c(=O)n2C` showed an IC50 [1] of 1130 nM.
In the case of `CC#CCn1c(N2CCC[C@@H](N)C2)nc2c1c(=O)n(CC(=O)c1ccccc1OCC(=O)NC)c(=O)n2C`, the IC50 [1] is reported as 1170 nM and the residual activity at 1 µM [2] is reported as 88%.
Work on `CC(C)=CCn1c(N2CCC[C@@H](N)C2)nc2c1c(=O)n(CC(=O)c1ccccc1)c(=O)n2C` yielded an IC50 [1] of 25 nM.
Compound `CC#CCn1c(N2CCC[C@@H](N)C2)nc2c1c(=O)n(Cc1nc(C)cc3ccccc13)c(=O)n2C` has an IC50 [1] of 430 nM and a residual activity at 1 µM [2] of 78%.
Work on `CC(C)=CCn1c(N2CCC[C@H](N)C2)nc2c1c(=O)n(Cc1nccc3ccccc13)c(=O)n2C` yielded an IC50 [1] of 26 nM and a residual activity at 1 µM [2] of 51%.
Compound `CC#CCn1c(N2CCC[C@@H](N)C2)nc2c1c(=O)n(Cc1ccc(OC)cc1)c(=O)n2C` has an IC50 [1] of 518 nM and a residual activity at 1 µM [2] of 51%.
With `CC(C)=CCn1c(N2CCC[C@@H](N)C2)nc2c1c(=O)n(Cc1nccc3ccccc13)c(=O)n2C` the IC50 [1] was 5 nM and the residual activity at 1 µM [2] was 51%.
In the case of `CC#CCn1c(N2CCC[C@@H](N)C2)nc2c1c(=O)n(Cc1nc(C)c3ccccc3n1)c(=O)n2C` [LINAGLIPTIN], the bioavailability [3] is reported as 50.1%, the solubility [4] is reported as greater than 5000 µg/mL and the IC50 [1] is reported as 295 nM. It also gave an MRT [5] of 17.4 h, a pKa [6] of 8.6 and an inhibition in vivo at 1 mg/kg [7] of 66%. For the same compound, the Vd [8] was 15.8 L/kg, the half-life [9] was 35.9 h and the inhibition in vivo at 1 mg/kg [10] was greater than 70%. It also gave a logD [11] of 0.4, an inhibition in vivo at 1 mg/kg [12] greater than 70% and a bioavailability [13] of 50.7%. The inhibition in vivo at 0.1 mg/kg [14] was 15%, the inhibition in vivo at 1 mg/kg [15] was greater than 70% and the Vd [16] was 5.4 L/kg. It also gave a clearance [17] of 37.3 mL/min/kg, a pKa [18] of 1.9 and an inhibition in vivo at 1 mg/kg [19] of 76%. It also gave a clearance [20] of 15.8 mL/min/kg, an MRT [21] of 14.3 h and a half-life [22] of 41.4 h.
